This is an account of results in ChEMBL document CHEMBL1124188, “Soft drugs. 7. Soft beta-blockers for systemic and ophthalmic use” (J Med Chem, 1988).

Series [1] can be described thus: (§1) Half life period determined in human blood. Format: ADME, organism-based. In short, it runs like this:
(§2)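 Compounds were placed in human blood, and samples were withdrawn over time. Each sample was mixed at once with ice-cold acetonitrile and centrifuged. The supernatant was analysed by reverse-phase C18 HPLC with variable-wavelength UV detection. Disappearance was treated as pseudo-first-order. Values are the mean of at least four runs ± SE of the mean.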

The species named for series [2] is Homo sapiens. The experiment in a line: In vitro hydrolytic rate constant determined in human blood. Format: ADME. The essentials:
as §2

Series [3] is filed under the species Homo sapiens. The series is described as §1. The note with it: in vitro. Format: ADME, organism-based. In short, it runs like this: as §2

As a reminder, the half-life is the time in which the quantity being followed falls by half. Read a high half-life as slow loss. `CC(C)NCC(O)COc1ccc(CC(=O)OCC23CC4CC(CC(C4)C2)C3)cc1` (centres undefined) showed a half-life in series [1] (human blood) of 46.2 min. This compound registered a K in the series listed under Homo sapiens [2] of 0.015 min⁻¹.
For `CC(C)NCC(O)COc1ccc(CC(=O)OC2CC3CCC2C3)cc1` (stereo in doubt; 3f) the same measures were 34.6 min and 0.02 min⁻¹.
The matching figures for `CC(C)NCC(O)COc1ccc(CC(=O)OC2CC3CCC2(C)C3(C)C)cc1` (centres undefined): 770 min and 0.0009 min⁻¹.
`CC(C)NCC(O)COc1ccc(CC(=O)OCCC23CC4CC(CC(C4)C2)C3)cc1` (centres undefined) [ADAPROLOL] came in with a half-life in series [1] of 6.9 min. In addition, the K in the series listed under Homo sapiens [2] was 0.1 min⁻¹.
On to `CC(C)NCC(O)COc1ccc(CC(=O)OC2CC3CCC2C3)cc1` (stereo in doubt; 3e), for which, in the series filed under Homo sapiens [3], the T1/2 was 19.8 min. The compound also had a K in the series listed under Homo sapiens [2] of 35000 min⁻¹.
For `COC(=O)CCc1ccc(OCC(O)CNC(C)C)cc1` (centres undefined) [ESMOLOL] the same measures were 210 min and 0.0033 min⁻¹.
In series [1] (human blood), `CC(C)NCC(O)COc1ccc(CC(=O)OCC(=O)OC2CCCCC2)cc1` (centres undefined) came in with a half-life of 4.5 min. The compound further came in with a K in the series filed under Homo sapiens [2] of 0.154 min⁻¹.
